Converted amounts (≈) assume the structure as drawn. The source made the active and inactive calls. The rule behind the calls is not given here.
Assays:
[1] = molecular target: Receptor tyrosine-protein kinase erbB-2 (Homo sapiens) (UniProt P04626); assay: (§1) Inhibition of recombinant wild-type human N-terminally GST-His6 tagged ERBB2 (Q679 to V1255 residues) C-terminal fragment harboring thrombin cleavage site expressed in Baculovirus infected Sf9 cells assessed as residual activity at 1 uM in presence of [33-gamma]-ATP after 60 mins by scintillation counting method relative to control
[2] = tested on: Epidermal growth factor receptor (Homo sapiens), P00533 [L861Q]; assay: as §1, with “recombinant” for “recombinant wild-type”, “EGFR L861Q mutant (H672” for “ERBB2 (Q679”, “A1210” for “V1255”, “3C” for “thrombin”
[3] = molecular target: Mitogen-activated protein kinase kinase kinase kinase 4 (Homo sapiens) (UniProt O95819); assay: Inhibition of recombinant human N-terminally GST-His6 tagged MAP4K4 (A7 to W1320 residues) harboring 3C-cleavage site expressed in Baculovirus infected Sf9 cells assessed as residual activity at 1 uM in presence of [33-gamma]-ATP after 60 mins by scintillation counting method relative to control
[4] = molecular target: Serine/threonine-protein kinase 25 (Homo sapiens) (UniProt O00506); assay: Inhibition of STK25 (unknown origin) assessed as residual activity at 1 uM in presence of [33-gamma]-ATP after 60 mins by scintillation counting method relative to control
[5] = species on record: Homo sapiens; assay: as §1, with “recombinant” for “recombinant wild-type”, “EGFR del 747-749/A750P mutant (H672” for “ERBB2 (Q679”, “A1210” for “V1255”, “3C” for “thrombin”
[6] = Drug metabolism in human liver microsomes assessed as parent compound remaining at 100 uM after 4 hrs in presence of NADPH regenerating system by LC-MS analysis; type: ADME, microsome; conditions: read-out: Stability
[7] = tested on: Epidermal growth factor receptor (Homo sapiens), P00533 [L858R,T790M]; assay: as §1, with “recombinant” for “recombinant wild-type”, “EGFR T790M/L858R double mutant (H672” for “ERBB2 (Q679”, “A1210” for “V1255”, “3C” for “thrombin”
[8] = molecular target: MAP kinase-activated protein kinase 2 (Homo sapiens) (UniProt P49137); assay: Inhibition of recombinant full-length human MAPKAPK2 (M1 to L370 residues) expressed in Baculovirus infected Sf9 cells assessed as residual activity at 1 uM in presence of [33-gamma]-ATP after 60 mins by scintillation counting method relative to control
[9] = molecular target: Mitogen-activated protein kinase kinase kinase kinase 5 (Homo sapiens) (UniProt Q9Y4K4); assay: Inhibition of MAP4K5 (unknown origin) assessed as residual activity at 1 uM in presence of [33-gamma]-ATP after 60 mins by scintillation counting method relative to control
[10] = molecular target: Tyrosine-protein kinase Tec (Homo sapiens) (UniProt P42680); assay: Inhibition of TEC (unknown origin) assessed as residual activity at 1 uM in presence of [33-gamma]-ATP after 60 mins by scintillation counting method relative to control
[11] = Solubility of the compound at pH 7.5 by UV-HPLC analysis; type: physicochemical; conditions: buffer, read-out: solubility
How it was run: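 Solubility measured in the kinase assay buffer (pH 7.5); concentration determined by HPLC with UV detection.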

[12] = tested on: Epidermal growth factor receptor (Homo sapiens), P00533 [G719S]; assay: as §1, with “recombinant” for “recombinant wild-type”, “EGFR G719S mutant (H672” for “ERBB2 (Q679”, “A1210” for “V1255”, “3C” for “thrombin”
[13] = molecular target: Tyrosine-protein kinase TXK (Homo sapiens) (UniProt P42681); assay: Inhibition of TXK (unknown origin) assessed as residual activity at 1 uM in presence of [33-gamma]-ATP after 60 mins by scintillation counting method relative to control
[14] = molecular target: Epidermal growth factor receptor (Homo sapiens, UniProt P00533, L858R/T790M); assay: Binding affinity to human EGFR L858R/T790M double mutant (669 to 1011 residues) expressed in mammalian system incubated for 1 hr
How it was run: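 Competition binding of inhibitor against an immobilized active-site-directed ligand; Kd read out. Compound and kinase combined and equilibrated for 1 h without dilution (study arm C).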

[15] = molecular target: Mitogen-activated protein kinase 9 (Homo sapiens) (UniProt P45984); assay: Inhibition of recombinant full-length human JNK2 (M1 to Y424 residues) expressed in Escherichia coli assessed as residual activity at 1 uM in presence of [33-gamma]-ATP after 60 mins by scintillation counting method relative to control
[16] = species on record: Homo sapiens; assay: as §1, with “recombinant” for “recombinant wild-type”, “EGFR 746-750 deletion mutant (M672” for “ERBB2 (Q679”, “A1210” for “V1255”, “3C” for “thrombin”
[17] = tested on: Epidermal growth factor receptor (Homo sapiens), P00533 [L858R]; assay: Ratio of Kd for human EGFR L858R mutant (669 to 1011 residues) after 1 hr to Kd for human EGFR L858R mutant (669 to 1011 residues) after 6 hrs
How it was run: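 Kd from competition with an immobilized active-site-directed ligand […]. Ratio compares 1 h compound–kinase equilibration against an arm with 6 h overall equilibration.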

[18] = molecular target: Epidermal growth factor receptor (Homo sapiens, UniProt P00533); assay: Binding affinity to wild-type human EGFR (669 to 1011 residues) expressed in bacterial system preincubated for 1 hr followed by 30 fold dilution measured after 5 hrs; type: ADME
How it was run: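 Competition binding against an immobilized active-site-directed ligand; Kd read out. Compound and kinase combined and equilibrated 1 h, then diluted 30-fold in reaction buffer and equilibrated a further 5 h (study arm B).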

[19] = species on record: Homo sapiens; assay: Selectivity ratio of IC50 for EGFR L858R/T790M double mutant (unknown origin) to IC50 for wild-type EGFR (unknown origin)
[20] = molecular target: Mitogen-activated protein kinase 14 (Homo sapiens, UniProt Q16539); assay: Inhibition of recombinant full-length human p38alpha MAPK (M1 to S360 residues) expressed in Escherichia coli at 1 uM in presence of [33-gamma]-ATP after 60 mins by scintillation counting method
[21] = tested on: Epidermal growth factor receptor (Homo sapiens), P00533 [L858R]; assay: as §1, with “recombinant” for “recombinant wild-type”, “EGFR L858R mutant (H672” for “ERBB2 (Q679”, “A1210” for “V1255”, “3C” for “thrombin”
[22] = molecular target: Epidermal growth factor receptor (Homo sapiens, UniProt P00533, L858R); assay: Binding affinity to human EGFR L858R mutant (669 to 1011 residues) expressed in bacterial system incubated for 1 hr
How it was run: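 Competition binding: compound's ability to displace an immobilized, active-site-directed ligand from the kinase, reported as Kd. Compound and kinase were combined and equilibrated 1 h without dilution before read-out.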

Tyrosine-protein kinase Tec (Homo sapiens), sequence (P42680 whole entry): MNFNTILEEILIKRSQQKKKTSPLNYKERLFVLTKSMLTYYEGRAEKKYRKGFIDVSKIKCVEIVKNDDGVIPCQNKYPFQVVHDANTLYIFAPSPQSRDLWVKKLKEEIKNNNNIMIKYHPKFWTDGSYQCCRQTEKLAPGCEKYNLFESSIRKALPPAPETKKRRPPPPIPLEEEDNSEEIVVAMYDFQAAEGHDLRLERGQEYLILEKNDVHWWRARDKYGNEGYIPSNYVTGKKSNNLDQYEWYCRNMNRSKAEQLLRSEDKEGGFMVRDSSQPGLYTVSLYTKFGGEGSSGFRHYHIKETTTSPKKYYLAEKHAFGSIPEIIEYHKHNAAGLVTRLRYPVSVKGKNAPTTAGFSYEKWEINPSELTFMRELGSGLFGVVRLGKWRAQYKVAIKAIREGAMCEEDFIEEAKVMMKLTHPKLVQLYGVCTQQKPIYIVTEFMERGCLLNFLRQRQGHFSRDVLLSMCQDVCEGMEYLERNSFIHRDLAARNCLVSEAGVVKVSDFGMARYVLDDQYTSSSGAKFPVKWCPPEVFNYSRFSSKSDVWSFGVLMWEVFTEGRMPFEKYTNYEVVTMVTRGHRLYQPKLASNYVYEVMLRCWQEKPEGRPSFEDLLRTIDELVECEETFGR
Receptor tyrosine-protein kinase erbB-2 (Homo sapiens), sequence (P04626 whole entry, the tested form may be a part): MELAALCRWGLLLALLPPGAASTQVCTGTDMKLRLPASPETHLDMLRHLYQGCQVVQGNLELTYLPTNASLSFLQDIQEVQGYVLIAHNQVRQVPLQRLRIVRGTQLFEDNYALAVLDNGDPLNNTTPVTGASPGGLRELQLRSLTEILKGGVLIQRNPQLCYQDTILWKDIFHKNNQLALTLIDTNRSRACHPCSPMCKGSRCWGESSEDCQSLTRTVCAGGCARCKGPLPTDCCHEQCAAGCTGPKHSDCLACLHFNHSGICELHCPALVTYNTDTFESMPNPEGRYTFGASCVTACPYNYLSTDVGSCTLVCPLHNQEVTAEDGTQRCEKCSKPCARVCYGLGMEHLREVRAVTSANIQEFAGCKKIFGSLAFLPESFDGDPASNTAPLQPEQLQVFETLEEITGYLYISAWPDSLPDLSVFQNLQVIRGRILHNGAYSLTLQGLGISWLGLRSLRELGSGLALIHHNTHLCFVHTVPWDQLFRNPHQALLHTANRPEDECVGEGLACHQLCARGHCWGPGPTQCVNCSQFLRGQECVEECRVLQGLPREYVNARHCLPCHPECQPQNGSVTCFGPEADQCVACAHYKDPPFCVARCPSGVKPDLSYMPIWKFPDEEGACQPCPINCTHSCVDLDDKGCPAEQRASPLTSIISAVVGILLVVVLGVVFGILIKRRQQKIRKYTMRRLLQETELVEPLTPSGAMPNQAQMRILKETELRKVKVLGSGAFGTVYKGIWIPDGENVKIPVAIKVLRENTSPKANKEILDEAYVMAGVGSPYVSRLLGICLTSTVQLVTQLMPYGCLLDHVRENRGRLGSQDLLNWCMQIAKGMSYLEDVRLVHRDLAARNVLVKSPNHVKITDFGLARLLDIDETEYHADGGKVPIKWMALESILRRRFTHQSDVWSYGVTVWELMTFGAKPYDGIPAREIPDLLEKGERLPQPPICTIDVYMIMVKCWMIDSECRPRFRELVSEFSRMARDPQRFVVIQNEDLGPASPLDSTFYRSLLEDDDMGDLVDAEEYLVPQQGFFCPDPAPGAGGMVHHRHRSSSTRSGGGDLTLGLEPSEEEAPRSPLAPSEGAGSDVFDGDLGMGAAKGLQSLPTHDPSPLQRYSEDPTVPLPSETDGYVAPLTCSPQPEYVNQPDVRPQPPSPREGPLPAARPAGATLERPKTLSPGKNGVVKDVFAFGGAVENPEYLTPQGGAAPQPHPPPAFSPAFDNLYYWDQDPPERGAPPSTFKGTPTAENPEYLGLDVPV
Mitogen-activated protein kinase kinase kinase kinase 4 (Homo sapiens), sequence (O95819 2-1239 limits assumed): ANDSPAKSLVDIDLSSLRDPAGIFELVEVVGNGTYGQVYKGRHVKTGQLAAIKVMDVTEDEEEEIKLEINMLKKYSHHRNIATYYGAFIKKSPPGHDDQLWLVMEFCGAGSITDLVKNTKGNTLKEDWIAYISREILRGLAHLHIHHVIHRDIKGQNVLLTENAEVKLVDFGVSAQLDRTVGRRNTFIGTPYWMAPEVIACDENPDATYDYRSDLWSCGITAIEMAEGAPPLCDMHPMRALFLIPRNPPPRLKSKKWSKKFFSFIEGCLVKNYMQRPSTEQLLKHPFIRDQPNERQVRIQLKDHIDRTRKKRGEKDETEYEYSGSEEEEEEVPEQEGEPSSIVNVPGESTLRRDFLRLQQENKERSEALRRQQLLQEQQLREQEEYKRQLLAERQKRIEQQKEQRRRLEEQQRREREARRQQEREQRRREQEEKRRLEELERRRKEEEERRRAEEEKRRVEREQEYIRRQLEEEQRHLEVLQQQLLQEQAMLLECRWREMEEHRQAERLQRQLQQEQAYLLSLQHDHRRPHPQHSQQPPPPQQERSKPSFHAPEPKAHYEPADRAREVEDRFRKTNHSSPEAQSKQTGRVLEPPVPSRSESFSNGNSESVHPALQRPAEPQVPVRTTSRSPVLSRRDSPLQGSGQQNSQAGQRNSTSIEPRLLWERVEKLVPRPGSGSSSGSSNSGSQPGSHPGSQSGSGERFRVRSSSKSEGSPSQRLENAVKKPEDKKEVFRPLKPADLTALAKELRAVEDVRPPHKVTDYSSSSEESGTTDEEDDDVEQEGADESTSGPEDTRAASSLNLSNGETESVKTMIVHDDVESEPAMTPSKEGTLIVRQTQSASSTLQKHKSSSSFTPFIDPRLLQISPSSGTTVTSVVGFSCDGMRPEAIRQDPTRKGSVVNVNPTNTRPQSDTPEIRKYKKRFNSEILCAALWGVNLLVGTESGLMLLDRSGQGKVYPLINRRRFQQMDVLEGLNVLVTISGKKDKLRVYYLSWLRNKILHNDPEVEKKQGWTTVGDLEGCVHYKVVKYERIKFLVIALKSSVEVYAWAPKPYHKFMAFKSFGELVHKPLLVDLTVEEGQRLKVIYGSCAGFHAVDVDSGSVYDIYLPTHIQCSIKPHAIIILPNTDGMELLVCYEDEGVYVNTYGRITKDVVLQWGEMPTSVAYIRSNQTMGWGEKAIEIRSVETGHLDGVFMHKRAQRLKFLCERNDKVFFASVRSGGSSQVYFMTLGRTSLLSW
MAP kinase-activated protein kinase 2 (Homo sapiens), sequence (P49137 whole entry, looked up, the tested form may be a part): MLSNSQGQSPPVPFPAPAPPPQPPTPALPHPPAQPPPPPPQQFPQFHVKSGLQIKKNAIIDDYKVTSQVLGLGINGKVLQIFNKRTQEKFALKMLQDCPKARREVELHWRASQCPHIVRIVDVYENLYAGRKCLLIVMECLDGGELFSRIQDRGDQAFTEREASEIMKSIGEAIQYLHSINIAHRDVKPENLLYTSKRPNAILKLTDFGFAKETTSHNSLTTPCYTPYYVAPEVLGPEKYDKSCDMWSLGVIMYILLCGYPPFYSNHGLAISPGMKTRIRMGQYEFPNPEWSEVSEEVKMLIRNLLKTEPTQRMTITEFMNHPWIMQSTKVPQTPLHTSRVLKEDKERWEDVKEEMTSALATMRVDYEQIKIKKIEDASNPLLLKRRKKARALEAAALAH
Serine/threonine-protein kinase 25 (Homo sapiens), sequence (O00506 whole entry, looked up): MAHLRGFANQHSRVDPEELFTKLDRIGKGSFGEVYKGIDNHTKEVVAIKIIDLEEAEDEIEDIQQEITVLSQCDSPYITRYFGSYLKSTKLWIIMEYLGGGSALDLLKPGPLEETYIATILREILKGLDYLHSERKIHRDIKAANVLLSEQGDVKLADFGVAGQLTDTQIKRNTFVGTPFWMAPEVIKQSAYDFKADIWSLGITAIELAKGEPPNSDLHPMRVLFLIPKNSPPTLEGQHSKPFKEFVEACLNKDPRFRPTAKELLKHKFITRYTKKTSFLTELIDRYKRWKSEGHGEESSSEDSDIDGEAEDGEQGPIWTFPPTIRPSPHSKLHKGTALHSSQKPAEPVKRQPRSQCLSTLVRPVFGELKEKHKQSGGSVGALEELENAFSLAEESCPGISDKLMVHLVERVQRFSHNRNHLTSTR
Mitogen-activated protein kinase kinase kinase kinase 5 (Homo sapiens), sequence (Q9Y4K4 whole entry, looked up): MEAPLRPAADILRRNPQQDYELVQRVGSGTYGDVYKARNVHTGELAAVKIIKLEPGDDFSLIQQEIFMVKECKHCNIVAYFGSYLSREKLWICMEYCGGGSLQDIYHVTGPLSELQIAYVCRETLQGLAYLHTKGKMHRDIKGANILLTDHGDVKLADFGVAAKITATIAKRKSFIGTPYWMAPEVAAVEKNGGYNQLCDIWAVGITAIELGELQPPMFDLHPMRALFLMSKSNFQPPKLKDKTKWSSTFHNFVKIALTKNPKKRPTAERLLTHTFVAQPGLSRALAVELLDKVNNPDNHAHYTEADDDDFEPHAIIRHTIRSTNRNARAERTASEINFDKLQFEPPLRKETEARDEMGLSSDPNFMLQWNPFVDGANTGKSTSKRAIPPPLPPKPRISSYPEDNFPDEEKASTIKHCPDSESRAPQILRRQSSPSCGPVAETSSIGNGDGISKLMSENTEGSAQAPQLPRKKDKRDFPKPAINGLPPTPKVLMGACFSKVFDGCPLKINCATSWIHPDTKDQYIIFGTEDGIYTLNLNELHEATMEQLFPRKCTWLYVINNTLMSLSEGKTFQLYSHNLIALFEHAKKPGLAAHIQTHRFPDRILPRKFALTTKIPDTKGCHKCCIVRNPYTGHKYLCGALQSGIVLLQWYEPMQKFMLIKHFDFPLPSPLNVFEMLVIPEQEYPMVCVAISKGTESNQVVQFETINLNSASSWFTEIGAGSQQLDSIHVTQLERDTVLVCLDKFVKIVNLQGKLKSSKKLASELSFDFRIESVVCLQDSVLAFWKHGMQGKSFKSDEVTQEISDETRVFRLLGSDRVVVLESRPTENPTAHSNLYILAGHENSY

C=CC(=O)Nc1cccc(-c2c[nH]c3nccc(-c4[nH]c(CCCO)nc4-c4ccc(F)cc4)c23)c1
Activity [1]: 17%
Activity [2]: 3%
Activity [3]: 1%
Activity [4]: 49%
Activity [5]: 6%
remaining at 4 h, 100 µM [6]: 87%
Activity [7]: 21%
Activity [8]: 48%
Activity [9]: 2%
Activity [10]: 33%
solubility [11]: 299 µg/mL (≈ 621 µM)
Activity [12]: 22%
Activity [13]: 3%
Kd [14]: 13 nM
Activity [15]: 37%
Activity [16]: 3%
Ratio [17]: 3 to 5
Kd [18]: 3.4 nM
Ratio IC50 [19]: > 40
inhibition [20]: Active
Activity [21]: 6%
Kd [22]: 0.93 nM
